Data reported in ChEMBL document CHEMBL3352280, “Modulation of cAMP-specific PDE without emetogenic activity: new sulfide-like PDE7 inhibitors” (J Med Chem, 2014).
Active and inactive are the calls of the source. No cut-off for these calls is given here.

Key:
[1] = target: T1, High affinity 3',5'-cyclic-AMP phosphodiesterase 7A (Homo sapiens, UniProt Q13946); assay: Inhibition of human recombinant PDE7A1 assessed as inhibition of hydrolysis of [3H]cAMP at 10 uM after 20 mins by scintillation proximity assay
Summary of the method: (§1)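 Scintillation proximity assay with human recombinant enzyme: PDE7A1 0.02 U, PDE3A 0.02 U, PDE7B 0.5 U, PDE8A 0.5 U. Enzyme incubated with 5 nCi [3H]cAMP and inhibitor in kit buffer for 20 min at 30 °C. SPA beads added and shaken 1 h at room temperature, settled 30 min, radioactivity counted.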

[2] = target: T1, High affinity 3',5'-cyclic-AMP phosphodiesterase 7A; assay: Inhibition of human recombinant PDE7A1 assessed as inhibition of hydrolysis of [3H]cAMP after 20 mins by scintillation proximity assay; summary of the method: as §1
[3] = target: T2, 3',5'-cyclic-AMP phosphodiesterase 4D (Homo sapiens, UniProt Q08499); assay: Inhibition of human recombinant PDE4D3 assessed at 10 uM after 60 mins by IMAP fluorescence polarization assay
Astrocyte = assay: Inhibition of LPS-induced NO production in rat astrocytes treated for 1 hr at 10 uM before LPS challenge measured after 24 hrs by Griess assay; type: functional, cell-based
Summary of the method: (§2)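 After 2 days, cells were pretreated with compound (10 μM), then LPS (10 μg/mL) was added for 24 h. Nitrite in the supernatant was measured by Griess reagent (15 min, room temperature, absorbance 492/540 nm). Mean ± SD of three experiments.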

[4] = target: cGMP-inhibited 3',5'-cyclic phosphodiesterase 3A (Homo sapiens) (UniProt Q14432); assay: Inhibition of human recombinant PDE3A assessed as inhibition of hydrolysis of [3H]cAMP at 10 uM after 20 mins by scintillation proximity assay; summary of the method: as §1
Microglia = assay: Inhibition of LPS-induced NO production in rat microglia treated for 1 hr at 10 uM before LPS challenge measured after 24 hrs by Griess assay; type: functional; summary of the method: as §2
[5] = target: T3, 3',5'-cyclic-AMP phosphodiesterase 7B (Homo sapiens, UniProt Q9NP56); assay: Inhibition of human recombinant PDE7B assessed as inhibition of hydrolysis of [3H]cAMP at 10 uM after 20 mins by scintillation proximity assay; summary of the method: as §1
[6] = target: T4, 3',5'-cyclic-AMP phosphodiesterase 4B (Homo sapiens, UniProt Q07343); assay: Inhibition of human recombinant PDE4B2 assessed at 10 uM after 60 mins by IMAP fluorescence polarization assay
SH-SY5Y = assay: Cytoprotective activity against 6-OHDA-induced death of human SH-SY5Y cells pretreated for 1 hr at 10 uM measured 16 hrs post 6-OHDA challenge by MTT assay; type: functional, cell-based
Summary of the method: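 Human neuroblastoma SH-SY5Y grown in F12/EMEM with 2 mM glutamine, 1% nonessential amino acids and 15% FBS at 37 °C, 5% CO2. Semiconfluent cells pretreated 1 h with compound, then 6-OHDA (35 μM) added for 16 h. Viability by MTT (0.5 mg/mL, 4 h), SDS/HCl solubilisation, absorbance 595 nm. Mean ± SD of three experiments.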

[7] = target: T3, 3',5'-cyclic-AMP phosphodiesterase 7B; assay: Inhibition of human recombinant PDE7B assessed as inhibition of hydrolysis of [3H]cAMP after 20 mins by scintillation proximity assay; summary of the method: as §1
Mus musculus = assay: Emetogenic potential in surrogate emesis CD1 mouse model assessed as effect on xyclacine/ketamine-induced loss of righting reflex at 0.1 to 10 mg/kg, sc; type: ADME, organism-based; parameters: dose 0.1-10 mg/kg, route subcutaneous; settings: in vivo
Phosphodiesterase 7 = Phosphodiesterase 7 (Homo sapiens, UniProt Q13946+Q9NP56); assay: Inhibition of PDE7 (unknown origin); type: protein assay
[8] = target: T4, 3',5'-cyclic-AMP phosphodiesterase 4B; assay: Inhibition of human recombinant PDE4B2 assessed after 60 mins by IMAP fluorescence polarization assay
[9] = target: T2, 3',5'-cyclic-AMP phosphodiesterase 4D; assay: Inhibition of human recombinant PDE4D3 assessed after 60 mins by IMAP fluorescence polarization assay

T2 sequence (Q08499 whole entry): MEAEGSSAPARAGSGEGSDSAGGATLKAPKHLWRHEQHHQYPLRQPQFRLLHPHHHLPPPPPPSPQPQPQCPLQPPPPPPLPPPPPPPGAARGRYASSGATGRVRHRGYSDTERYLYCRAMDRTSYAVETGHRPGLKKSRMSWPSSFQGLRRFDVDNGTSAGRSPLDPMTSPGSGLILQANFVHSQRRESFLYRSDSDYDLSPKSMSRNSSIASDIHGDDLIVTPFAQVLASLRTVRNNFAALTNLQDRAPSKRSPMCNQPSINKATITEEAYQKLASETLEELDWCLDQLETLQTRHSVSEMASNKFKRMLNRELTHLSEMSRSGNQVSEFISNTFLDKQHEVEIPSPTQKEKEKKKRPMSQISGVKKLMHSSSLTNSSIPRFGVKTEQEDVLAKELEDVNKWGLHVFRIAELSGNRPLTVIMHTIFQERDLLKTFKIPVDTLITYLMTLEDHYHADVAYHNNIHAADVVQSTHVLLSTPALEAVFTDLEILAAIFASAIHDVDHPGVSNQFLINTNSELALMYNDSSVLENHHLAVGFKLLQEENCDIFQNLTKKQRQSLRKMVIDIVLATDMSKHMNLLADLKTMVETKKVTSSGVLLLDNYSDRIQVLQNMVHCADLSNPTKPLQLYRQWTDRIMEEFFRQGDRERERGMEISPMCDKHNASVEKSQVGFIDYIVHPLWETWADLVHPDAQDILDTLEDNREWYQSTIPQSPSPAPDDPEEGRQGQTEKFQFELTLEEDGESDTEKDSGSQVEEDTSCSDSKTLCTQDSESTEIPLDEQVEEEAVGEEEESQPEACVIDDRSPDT
T4 sequence (Q07343 whole entry): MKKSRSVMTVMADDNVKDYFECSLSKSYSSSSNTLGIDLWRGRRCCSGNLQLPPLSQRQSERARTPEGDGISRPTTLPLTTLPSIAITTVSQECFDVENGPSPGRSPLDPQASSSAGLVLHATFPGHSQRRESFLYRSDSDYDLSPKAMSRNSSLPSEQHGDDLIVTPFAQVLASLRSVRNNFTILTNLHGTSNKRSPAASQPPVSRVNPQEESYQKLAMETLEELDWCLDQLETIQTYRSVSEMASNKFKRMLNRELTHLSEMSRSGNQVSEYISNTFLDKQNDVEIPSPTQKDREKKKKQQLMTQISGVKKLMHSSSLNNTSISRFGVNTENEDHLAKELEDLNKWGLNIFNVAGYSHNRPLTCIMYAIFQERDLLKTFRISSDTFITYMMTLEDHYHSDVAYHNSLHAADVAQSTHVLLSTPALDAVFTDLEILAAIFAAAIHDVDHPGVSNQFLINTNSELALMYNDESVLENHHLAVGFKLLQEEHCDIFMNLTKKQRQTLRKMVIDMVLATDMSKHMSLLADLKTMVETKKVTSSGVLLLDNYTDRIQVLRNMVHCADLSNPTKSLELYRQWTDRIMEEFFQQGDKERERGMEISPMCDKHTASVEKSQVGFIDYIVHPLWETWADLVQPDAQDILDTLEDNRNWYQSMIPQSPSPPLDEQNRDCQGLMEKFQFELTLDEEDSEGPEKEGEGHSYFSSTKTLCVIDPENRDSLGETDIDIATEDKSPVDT
cGMP-inhibited 3',5'-cyclic phosphodiesterase 3A (Homo sapiens), sequence (Q14432 whole entry): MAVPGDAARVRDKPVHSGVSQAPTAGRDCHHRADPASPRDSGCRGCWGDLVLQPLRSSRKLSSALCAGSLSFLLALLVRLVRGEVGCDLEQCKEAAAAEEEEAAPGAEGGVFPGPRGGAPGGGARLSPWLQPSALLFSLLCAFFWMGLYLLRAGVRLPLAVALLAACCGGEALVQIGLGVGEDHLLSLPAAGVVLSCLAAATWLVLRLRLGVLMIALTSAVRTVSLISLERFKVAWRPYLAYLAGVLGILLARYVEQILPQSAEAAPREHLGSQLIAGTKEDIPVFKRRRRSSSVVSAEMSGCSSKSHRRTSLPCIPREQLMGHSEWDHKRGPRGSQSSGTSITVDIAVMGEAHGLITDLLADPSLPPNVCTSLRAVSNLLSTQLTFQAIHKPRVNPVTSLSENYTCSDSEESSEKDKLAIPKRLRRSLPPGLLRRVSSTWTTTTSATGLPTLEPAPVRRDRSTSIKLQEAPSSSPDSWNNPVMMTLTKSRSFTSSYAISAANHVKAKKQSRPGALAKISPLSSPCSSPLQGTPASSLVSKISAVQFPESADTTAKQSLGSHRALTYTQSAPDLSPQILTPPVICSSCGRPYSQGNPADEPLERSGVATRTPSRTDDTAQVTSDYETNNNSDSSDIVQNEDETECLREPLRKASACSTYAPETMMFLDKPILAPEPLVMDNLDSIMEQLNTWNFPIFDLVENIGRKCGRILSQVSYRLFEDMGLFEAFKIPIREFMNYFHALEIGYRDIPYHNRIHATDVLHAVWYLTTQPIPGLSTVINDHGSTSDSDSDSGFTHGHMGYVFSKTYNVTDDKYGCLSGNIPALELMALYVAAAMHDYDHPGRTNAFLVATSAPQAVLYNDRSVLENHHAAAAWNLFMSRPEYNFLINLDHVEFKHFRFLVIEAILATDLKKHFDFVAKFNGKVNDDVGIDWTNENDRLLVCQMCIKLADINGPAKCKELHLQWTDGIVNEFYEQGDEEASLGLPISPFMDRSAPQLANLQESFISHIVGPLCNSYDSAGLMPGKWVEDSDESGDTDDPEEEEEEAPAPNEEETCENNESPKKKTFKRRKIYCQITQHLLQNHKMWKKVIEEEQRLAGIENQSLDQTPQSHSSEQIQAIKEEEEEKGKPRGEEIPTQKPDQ
T1 sequence (Q13946 whole entry): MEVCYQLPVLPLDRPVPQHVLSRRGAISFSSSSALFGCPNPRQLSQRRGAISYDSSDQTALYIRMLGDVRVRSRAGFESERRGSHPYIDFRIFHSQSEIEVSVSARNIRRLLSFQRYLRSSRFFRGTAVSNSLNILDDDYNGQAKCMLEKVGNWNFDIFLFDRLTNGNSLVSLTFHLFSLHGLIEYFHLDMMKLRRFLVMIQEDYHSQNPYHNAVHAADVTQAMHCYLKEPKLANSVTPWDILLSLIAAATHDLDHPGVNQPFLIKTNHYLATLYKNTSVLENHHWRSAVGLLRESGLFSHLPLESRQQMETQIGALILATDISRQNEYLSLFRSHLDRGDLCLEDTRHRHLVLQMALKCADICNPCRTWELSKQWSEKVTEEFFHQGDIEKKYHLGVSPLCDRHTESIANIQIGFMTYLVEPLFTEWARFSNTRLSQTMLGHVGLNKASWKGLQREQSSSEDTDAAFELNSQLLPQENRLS
T3 sequence (Q9NP56 whole entry): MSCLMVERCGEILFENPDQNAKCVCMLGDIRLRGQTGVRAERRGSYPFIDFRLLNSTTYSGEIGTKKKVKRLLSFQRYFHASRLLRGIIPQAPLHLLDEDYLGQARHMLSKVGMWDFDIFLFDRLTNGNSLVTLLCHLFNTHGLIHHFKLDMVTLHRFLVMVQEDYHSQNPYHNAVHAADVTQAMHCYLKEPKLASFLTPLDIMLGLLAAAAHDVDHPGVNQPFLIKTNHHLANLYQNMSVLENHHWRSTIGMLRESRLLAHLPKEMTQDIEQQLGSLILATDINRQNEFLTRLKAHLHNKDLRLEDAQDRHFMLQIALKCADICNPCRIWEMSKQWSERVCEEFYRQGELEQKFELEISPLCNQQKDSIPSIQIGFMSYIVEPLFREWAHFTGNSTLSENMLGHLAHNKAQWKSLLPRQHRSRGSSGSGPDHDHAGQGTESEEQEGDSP

With `Nc1cccc(Sc2ccncc2)c1` the inhibition [1] was 36%.
For `c1cnc(Sc2ccncc2)nc1`, the inhibition [1] was 12%.
Compound `Nc1cccc(Sc2ccc(Cl)cc2[N+](=O)[O-])c1` has an inhibition [1] of 68% and an IC50 [2] of 5.69 µM.
With `Nc1ccc(Sc2ccc([N+](=O)[O-])c(Cl)c2)cc1` the inhibition [3] was 3%, the inhibition (Astrocyte) was “Active” and the inhibition [4] was 22%. For the same compound, the inhibition (Microglia) was “Active”, the inhibition [5] was 42% and the inhibition [1] was 79%. The inhibition [6] was 2%, the Activity (SH-SY5Y) was “Active” and the IC50 [2] was 1.47 µM.
With `O=[N+]([O-])c1ccc(Cl)cc1Sc1ccccn1` the inhibition [1] was 56% and the IC50 [2] was 7.98 µM.
Compound `CC(=O)Nc1ccc(Sc2ccc(Cl)cc2[N+](=O)[O-])cc1` has an inhibition [1] of 7%.
`O=[N+]([O-])c1ccsc1Sc1sccc1[N+](=O)[O-]` gave an inhibition [1] of 31%.
Compound `O=[N+]([O-])c1ccc(Sc2ccc(Cl)cc2[N+](=O)[O-])cc1` has an inhibition [1] of 6%.
Work on `CC(C)c1ccccc1Sc1ccc([N+](=O)[O-])cc1Cl` yielded an inhibition [1] of 17%.
`CC(C)c1ccc(Sc2ccc(Cl)cc2[N+](=O)[O-])cc1` gave an inhibition [1] of 10%.
For `Nc1ccc(Sc2ccc([N+](=O)[O-])cc2C(F)(F)F)cc1`, the inhibition [1] was 63% and the IC50 [2] was 9.27 µM.
For `O=c1c2ccccc2[nH]c(=S)n1-c1ccccc1`, the inhibition [1] was 76% and the IC50 [2] was 4.68 µM.
`CC(=O)c1ccc(Sc2ccncc2)c([N+](=O)[O-])c1` was tested, and the inhibition [1] was 56% and the IC50 [2] was 3.8 µM.
`CC(C)c1ccc(Sc2ccc([N+](=O)[O-])cc2Cl)cc1` gave an inhibition [1] of 15%.
With `O=[N+]([O-])c1cc(Cl)ccc1Sc1ccccc1Br` the inhibition [3] was 44%, the inhibition (Astrocyte) was “Active” and the IC50 [7] was 1.41 µM. The inhibition [4] was 60%, the inhibition (Microglia) was “Active” and the inhibition [5] was 92%. For the same compound, the inhibition [1] was 79%, the inhibition [6] was 30% and the Activity (SH-SY5Y) was “Active”. The IC50 [2] was 0.99 µM.
Compound `Nc1ccc(Oc2ccc(Cl)cc2[N+](=O)[O-])cc1` has an inhibition [1] of 70% and an IC50 [2] of 3.3 µM.
`CC(=O)Nc1ccc(Oc2ccc(Cl)cc2[N+](=O)[O-])cc1` gave an inhibition [1] of 17%.
For `Nc1ccc(Sc2cc(Cl)ccc2[N+](=O)[O-])cc1`, the inhibition [1] was 71% and the IC50 [2] was 2.2 µM.
Compound `O=[N+]([O-])c1ccc(Sc2cccs2)c(Cl)c1` has an inhibition [1] of 69% and an IC50 [2] of 5.2 µM.
In the case of `S=c1[nH]c2ccccc2c(=S)n1-c1ccccc1`, the Activity (Mus musculus) is reported as “Non-toxic” and the IC50 (Phosphodiesterase 7) is reported as 1.04 µM.
`Nc1ccc(Cl)cc1Sc1ccccc1[N+](=O)[O-]` showed an IC50 [2] of 7.3 µM.
For `Nc1ccccc1Sc1cc(Cl)ccc1[N+](=O)[O-]`, the inhibition [1] was 66% and the IC50 [2] was 5.45 µM.
Compound `COc1ccc(Sc2ccncc2)cc1` has an inhibition [1] of 18%.
`Cc1cnc(Sc2cccc(N)c2)c([N+](=O)[O-])c1` gave an inhibition [1] of 3%.
In the case of `c1ccc(Sc2ccncc2)cc1`, the inhibition [1] is reported as 44%.
Compound `O=[N+]([O-])c1ccc(Sc2ccccc2)c(Cl)c1` has an inhibition [1] of 74% and an IC50 [2] of 2.2 µM.
Work on `Nc1ccccc1Sc1ccc(F)cc1[N+](=O)[O-]` yielded an inhibition [1] of 38%.
`O=[N+]([O-])c1ccc(Cl)cc1Sc1ccc(Br)cc1` showed an inhibition [1] of 36%.
`Nc1ccc(Oc2ccc([N+](=O)[O-])cc2Cl)cc1` was tested, and the inhibition [1] was 77% and the IC50 [2] was 2.2 µM.
`Nc1ccc(Sc2ccc(F)cc2[N+](=O)[O-])cc1` was tested, and the inhibition [1] was 64% and the IC50 [2] was 6.18 µM.
For `Cc1cnc(Sc2ccc(-c3ccccc3)cc2)c([N+](=O)[O-])c1`, the inhibition [1] was 2%.
With `Nc1ccc(Sc2ccc(Cl)cc2N)cc1` the inhibition [1] was 13%.
Work on `CC(=O)Nc1ccc(Sc2ccc([N+](=O)[O-])cc2Cl)cc1` yielded an inhibition [1] of 26%.
`O=[N+]([O-])c1cc(Cl)c(Cl)cc1Sc1ccccc1Br` was tested, and the inhibition [1] was 49% and the IC50 [2] was 2.88 µM.
For `Br.OCC/N=c1/nc(-c2ccccc2)n(-c2ccccc2)s1`, the Activity (Mus musculus) was “Non-toxic” and the IC50 (Phosphodiesterase 7) was 1.11 µM.
For `Nc1ccccc1Sc1ccc(Cl)cc1[N+](=O)[O-]`, the inhibition [1] was 69% and the IC50 [2] was 5.75 µM.
Compound `Nc1ccc(Sc2ccc(N)cc2Cl)cc1` has an inhibition [1] of 46% and an IC50 [2] of 6.5 µM.
`Cc1cnc(Sc2ccncc2)c([N+](=O)[O-])c1` gave an inhibition [1] of 27%.
`Nc1ccccc1Sc1ccc([N+](=O)[O-])cc1C(F)(F)F` gave an inhibition [1] of 42%.
`COc1ccc(Sc2cccnc2)cc1` gave an inhibition [1] of 17%.
In the case of `O=[N+]([O-])c1ccc(SCc2ccccc2Br)c(Cl)c1`, the inhibition [1] is reported as 33%.
`Cc1ccc([N+](=O)[O-])cc1S(=O)(=O)N(C)C` was tested, and the inhibition [4] was 0.43%, the inhibition [1] was 99% and the IC50 [8] was 1.8 µM. The IC50 [9] was 1.28 µM.
In the case of `CC(=O)Nc1ccccc1Sc1cc(Cl)ccc1[N+](=O)[O-]`, the inhibition [3] is reported as 10%, the inhibition [4] is reported as 10% and the inhibition [1] is reported as 58%. It also gave an inhibition [6] of 11% and an IC50 [2] of 2.1 µM.
With `O=[N+]([O-])c1cc(Cl)ccc1Sc1ccc(Br)cc1` the inhibition [1] was 11%.
`O=[N+]([O-])c1ccc(Sc2ccccc2Br)c(Cl)c1` was tested, and the inhibition [1] was 59% and the IC50 [2] was 2.14 µM.
In the case of `O=[N+]([O-])c1cc(Cl)ccc1Sc1ccccn1`, the inhibition [1] is reported as 69% and the IC50 [2] is reported as 3.6 µM.
`O=[N+]([O-])c1ccc(Sc2ccc([N+](=O)[O-])cc2Cl)cc1` showed an inhibition [1] of 1%.
In the case of `O=[N+]([O-])c1ccc(Cl)cc1Sc1ccccc1Br`, the inhibition [3] is reported as 2%, the inhibition (Astrocyte) is reported as “Active” and the IC50 [7] is reported as 2.2 µM. For the same compound, the inhibition [4] was 16%, the inhibition (Microglia) was “Active” and the inhibition [5] was 71%. The inhibition [1] was 69%, the inhibition [6] was 6% and the Activity (SH-SY5Y) was “Active”. It also gave an IC50 [2] of 1.01 µM.
Work on `Nc1cccc(Sc2ccc([N+](=O)[O-])cc2Cl)c1` yielded an inhibition [1] of 78% and an IC50 [2] of 3.2 µM.
`O=[N+]([O-])c1ccc(Sc2ccc(Br)cc2)c(Cl)c1` gave an inhibition [1] of 23%.
With `O=[N+]([O-])c1ccc(Cl)cc1Sc1ccncc1` the inhibition [1] was 80% and the IC50 [2] was 1.88 µM.
For `CC(=O)Nc1ccc(Oc2ccc([N+](=O)[O-])cc2Cl)cc1`, the inhibition [1] was 4%.
`Nc1ccccc1Sc1cc(Cl)c(Cl)cc1[N+](=O)[O-]` was tested, and the inhibition [1] was 74% and the IC50 [2] was 6.48 µM.
With `c1ccc(-c2ccc(Sc3ccccn3)cc2)cc1` the inhibition [1] was 32%.
With `COc1cc(COC(=O)c2ccc(-c3ccccc3)o2)cc(OC)c1OC` the Activity (Mus musculus) was “Non-toxic” and the IC50 (Phosphodiesterase 7) was 5.17 µM.
`CC(=O)NNc1ccccc1Sc1ccccc1Br` was tested, and the inhibition [1] was 27%.
Work on `Nc1ccccc1Sc1ccc([N+](=O)[O-])cc1Cl` yielded an inhibition [1] of 60% and an IC50 [2] of 8.77 µM.
For `O=[N+]([O-])c1cc(Cl)ccc1Sc1ccncc1`, the inhibition [3] was 74%, the inhibition (Astrocyte) was “Active” and the IC50 [7] was 13.9 µM. The inhibition [4] was 33%, the inhibition (Microglia) was “Active” and the inhibition [5] was 76%. It also gave an inhibition [1] of 91%, an IC50 [8] of 4.4 µM and an IC50 [9] of 3 µM. The inhibition [6] was 77%, the Activity (SH-SY5Y) was “Active” and the IC50 [2] was 0.72 µM.
With `CC(=O)Nc1ccccc1Sc1sccc1[N+](=O)[O-]` the inhibition [1] was 31%.
Work on `Nc1ccccc1Sc1sccc1[N+](=O)[O-]` yielded an IC50 [2] of 4.27 µM.
In the case of `Nc1ccc(Sc2ccc([N+](=O)[O-])cc2Cl)cc1`, the inhibition [1] is reported as 83% and the IC50 [2] is reported as 3.97 µM.
In the case of `O=[N+]([O-])c1cc(Cl)ccc1SCc1ccccc1Br`, the inhibition [1] is reported as 31%.
With `O=[N+]([O-])c1cc(Cl)ccc1Sc1ccccc1` the inhibition [3] was 13%, the inhibition (Astrocyte) was “Active” and the IC50 [7] was 1.5 µM. For the same compound, the inhibition [4] was 46%, the inhibition (Microglia) was “Active” and the inhibition [5] was 74%. The inhibition [1] was 87%, the inhibition [6] was 28% and the Activity (SH-SY5Y) was “Active”. For the same compound, the IC50 [2] was 1.5 µM.
With `O=[N+]([O-])c1cc(Cl)ccc1Sc1cccs1` the inhibition [1] was 81% and the IC50 [2] was 1.6 µM.
